Experimental data taken from ChEMBL document CHEMBL1135768, “Design, synthesis, and SAR of tachykinin antagonists: modulation of balance in NK(1)/NK(2) receptor antagonist activity” (J Med Chem, 2002).

Experiments:
Substance-K receptor = target: T1, Substance-K receptor (Homo sapiens, UniProt P21452); assay: Inhibition of binding of [3H]NKA to human Tachykinin receptor 2 (NK2) expressed in mouse erythroleukemia cells; type: cell-based
T1 sequence (P21452 whole entry): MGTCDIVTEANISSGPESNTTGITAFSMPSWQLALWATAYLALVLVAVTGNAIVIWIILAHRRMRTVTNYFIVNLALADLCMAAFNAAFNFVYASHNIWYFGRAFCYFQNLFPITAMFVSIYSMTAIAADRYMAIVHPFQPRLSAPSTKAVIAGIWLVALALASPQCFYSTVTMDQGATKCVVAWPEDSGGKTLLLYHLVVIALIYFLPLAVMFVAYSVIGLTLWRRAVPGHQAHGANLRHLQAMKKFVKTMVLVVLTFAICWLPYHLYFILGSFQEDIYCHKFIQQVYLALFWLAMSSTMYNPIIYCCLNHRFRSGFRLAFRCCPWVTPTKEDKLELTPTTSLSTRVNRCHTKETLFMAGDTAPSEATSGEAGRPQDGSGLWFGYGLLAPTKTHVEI

Neuromedin-K receptor = target: T2, Neuromedin-K receptor (Homo sapiens, UniProt P29371); assay: Inhibition of binding of [125I]MPNI to human Tachykinin receptor 3 (NK3) expressed in mouse erythroleukemia cells; type: cell-based
T2 sequence (P29371 whole entry): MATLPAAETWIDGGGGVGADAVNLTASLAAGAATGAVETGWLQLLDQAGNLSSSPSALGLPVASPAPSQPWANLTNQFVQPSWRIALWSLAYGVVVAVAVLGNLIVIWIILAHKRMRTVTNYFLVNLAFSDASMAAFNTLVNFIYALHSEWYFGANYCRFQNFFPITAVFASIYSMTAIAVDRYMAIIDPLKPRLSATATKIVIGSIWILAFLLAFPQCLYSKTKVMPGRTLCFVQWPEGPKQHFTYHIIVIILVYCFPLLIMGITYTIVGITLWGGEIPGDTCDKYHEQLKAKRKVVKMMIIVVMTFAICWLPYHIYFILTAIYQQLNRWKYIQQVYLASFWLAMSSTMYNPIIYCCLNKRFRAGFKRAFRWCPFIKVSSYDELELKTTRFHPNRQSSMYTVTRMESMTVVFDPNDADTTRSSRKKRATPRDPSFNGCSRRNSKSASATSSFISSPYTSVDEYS

[1] = target: T3, Substance-K receptor (Oryctolagus cuniculus) (UniProt P79218); assay: Tested for the binding affinity towards tachykinin receptor 2 (NK2) in rabbit pulmonary artery tissue
T3 sequence (whole entry): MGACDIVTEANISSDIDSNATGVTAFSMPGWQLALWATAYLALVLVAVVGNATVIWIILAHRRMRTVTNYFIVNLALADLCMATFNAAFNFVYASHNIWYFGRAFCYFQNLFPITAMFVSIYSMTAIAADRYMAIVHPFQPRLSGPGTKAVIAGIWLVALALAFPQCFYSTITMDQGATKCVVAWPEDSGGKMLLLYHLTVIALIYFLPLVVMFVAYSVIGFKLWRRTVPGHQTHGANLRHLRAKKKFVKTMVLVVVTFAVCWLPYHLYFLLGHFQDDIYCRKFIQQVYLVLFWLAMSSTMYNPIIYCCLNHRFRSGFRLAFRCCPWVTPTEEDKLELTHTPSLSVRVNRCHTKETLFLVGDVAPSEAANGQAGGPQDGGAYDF

[2] = system: Substance-P receptor (Oryctolagus cuniculus); assay: Tested for the binding affinity towards tachykinin receptor 1 (NK1) in rabbit pulmonary artery tissue
[3] = target: Substance-P receptor (Cavia porcellus) (UniProt P30547); assay: In vivo potency as dose ratio (ED50 ratio for Tachykinin receptor 1 in presence and absence of antagonist) in guinea pig PMM after intravenous administration at a dose 10 uM/Kg
Sequence of Substance-P receptor (Cavia porcellus) (P30547 whole entry): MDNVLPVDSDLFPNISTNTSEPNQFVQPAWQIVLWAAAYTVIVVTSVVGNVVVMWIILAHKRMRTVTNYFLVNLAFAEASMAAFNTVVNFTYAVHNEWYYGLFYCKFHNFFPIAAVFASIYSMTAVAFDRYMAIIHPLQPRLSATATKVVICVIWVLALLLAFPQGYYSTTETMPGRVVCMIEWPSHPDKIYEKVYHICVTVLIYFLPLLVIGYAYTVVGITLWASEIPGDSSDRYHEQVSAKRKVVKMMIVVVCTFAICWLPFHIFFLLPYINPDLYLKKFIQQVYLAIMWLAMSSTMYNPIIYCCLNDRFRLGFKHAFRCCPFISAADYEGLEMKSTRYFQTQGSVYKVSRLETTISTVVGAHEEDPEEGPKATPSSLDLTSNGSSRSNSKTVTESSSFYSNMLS

[4] = target: T4, Substance-K receptor (Cavia porcellus) (UniProt Q64077); assay: In vivo potency as dose ratio (ED50 ratio for Tachykinin receptor 2 (NK2) in presence and absence of antagonist) in guinea pig PMM after intravenous administration at a dose 10 uM/Kg
T4 sequence (whole entry): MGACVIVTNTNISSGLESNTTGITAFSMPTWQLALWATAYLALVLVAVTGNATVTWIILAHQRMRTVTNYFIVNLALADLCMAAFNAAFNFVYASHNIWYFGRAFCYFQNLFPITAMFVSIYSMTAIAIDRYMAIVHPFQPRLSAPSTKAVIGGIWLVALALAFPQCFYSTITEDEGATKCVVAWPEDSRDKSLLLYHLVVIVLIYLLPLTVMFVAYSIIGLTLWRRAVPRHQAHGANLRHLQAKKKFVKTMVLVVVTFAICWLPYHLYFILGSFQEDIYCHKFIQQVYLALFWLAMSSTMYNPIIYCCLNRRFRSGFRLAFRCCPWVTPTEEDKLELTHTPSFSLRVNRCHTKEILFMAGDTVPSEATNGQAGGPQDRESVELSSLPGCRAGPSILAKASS

[5] = target: Substance-P receptor (Cavia porcellus) (UniProt P30547); assay: In vivo binding affinity towards Tachykinin receptor 1 after oral administration in presence of agonist ASMSP in guinea pig pulmonary tissue in lung plasma extravation assay; type: organism-based
Outline: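 Guinea pig lung plasma extravasation model. Antagonist dosed orally; NK1-selective agonist ASMSP challenge 2 h postdose. Single ED50 calculated from dose response in three to six animals per dose over 4–5 dose levels, doses staggered across several days.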

[6] = Bioavailability in dog (dose 1-10 uM/kg i.v.); type: ADME, organism-based, Canis lupus familiaris; conditions: in vivo, iv
Outline: (§1)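 Compound given to rat (n = 3) or dog (n = 1) by iv bolus at 1–10 μmol/kg, or orally at 10–100 μmol/kg, as a solution in 75% poly(ethylene glycol) 400 in normal saline.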

[7] = target: Substance-P receptor (Cavia porcellus) (UniProt P30547); assay: In vivo potency as dose ratio (ED50 ratio for Tachykinin receptor 1 in presence and absence of antagonist) in guinea pig PMM after oral administration at a dose 30 uM/Kg
Substance-P receptor = Substance-P receptor (Homo sapiens, UniProt P25103); assay: Inhibition of binding of [3H]SP to Tachykinin receptor 1 of human tachykinin receptor expressed in mouse erythroleukemia cells; type: cell-based
Sequence of Substance-P receptor (P25103 whole entry): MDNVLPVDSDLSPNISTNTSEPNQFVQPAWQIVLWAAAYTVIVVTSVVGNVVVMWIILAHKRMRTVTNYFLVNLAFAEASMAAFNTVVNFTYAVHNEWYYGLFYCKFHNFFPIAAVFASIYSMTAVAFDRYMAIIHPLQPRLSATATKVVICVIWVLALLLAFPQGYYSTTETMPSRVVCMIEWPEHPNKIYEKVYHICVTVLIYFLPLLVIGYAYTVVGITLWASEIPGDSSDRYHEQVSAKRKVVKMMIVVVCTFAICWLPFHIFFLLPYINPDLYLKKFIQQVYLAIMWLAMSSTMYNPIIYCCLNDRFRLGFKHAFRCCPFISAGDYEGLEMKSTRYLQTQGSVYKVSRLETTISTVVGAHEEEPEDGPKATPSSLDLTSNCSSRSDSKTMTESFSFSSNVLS

[8] = Bioavailability in rat (dose 1-10 uM/kg i.v.); type: ADME, organism-based; conditions: in vivo, iv; outline: as §1
[9] = target: T4, Substance-K receptor (Cavia porcellus); assay: In vivo potency as dose ratio (ED50 ratio for Tachykinin receptor 2 (NK2) in presence and absence of antagonist) in guinea pig PMM after oral administration at a dose 30 uM/Kg

SMILES | pKB [1] | pKB [2] | further results
CCN1C(=O)c2ccccc2[C@H]1[C@@H](CCN1CCC(c2ccccc2[S@+](C)[O-])CC1)c1ccc(Cl)c(Cl)c1 |  |  | Ki (Substance-K receptor): 0.92 nM; Ki (Neuromedin-K receptor): 9190 nM
CN(C[C@@H](CCN1CCC(c2ccc(C(=O)O)cc2[S+](C)[O-])CC1)c1ccc(Cl)c(Cl)c1)C(=O)c1cc(C#N)cc2ccccc12 (mixture of isomers) | 6.38 | 7.87 | 
CN(C[C@@H](CCN1CCC(c2cc(F)ccc2[S+](C)[O-])CC1)c1ccc(Cl)c(Cl)c1)C(=O)c1cc(C#N)cc2ccccc12 (mixture of isomers) | 8.34 | 8.26 | 
CN(C[C@@H](CCN1CCC(c2ccc(O)cc2[S+](C)[O-])CC1)c1ccc(Cl)c(Cl)c1)C(=O)c1cc(C#N)cc2ccccc12 (mixture of isomers) | 8.34 | 8.93 | 
CN(C[C@@H](CCN1CCC(c2ccc(C(N)=O)cc2[S+](C)[O-])CC1)c1ccc(Cl)c(Cl)c1)C(=O)c1cc(C#N)cc2ccccc12 (mixture of isomers) | 6.92 | 8.53 | 
CN(C[C@@H](CCN1CCC(c2ccc(Br)cc2[S@+](C)[O-])CC1)c1ccc(Cl)c(Cl)c1)C(=O)c1cc(C#N)cc2ccccc12 | 8.12 | 8 | dose ratio [3]: 11; dose ratio [4]: 30
CN(C[C@@H](CCN1CCC(c2c(F)cccc2[S+](C)[O-])CC1)c1ccc(Cl)c(Cl)c1)C(=O)c1cc(C#N)cc2ccccc12 (some centres not stated) | 6.83 | 7.25 | 
COc1c(C#N)cc2ccccc2c1C(=O)N(C)C[C@@H](CCN1CCC(N2CCCNC2=O)CC1)c1ccc(Cl)c(Cl)c1 | 7.92 | 8.45 | 
CNC(=O)C1(N2CCCCC2=O)CCN(CC[C@H](CN(C)C(=O)c2cc(C#N)cc3ccccc23)c2ccc(Cl)c(Cl)c2)CC1 | 8.44 | 7.33 | 
CN(C[C@@H](CCN1CCC(c2ccccc2[S@+](C)[O-])CC1)c1ccc(Cl)c(Cl)c1)C(=O)c1cc(C#N)cc2cc(O)ccc12 | 7.31 | 8.02 | 
COc1c(C#N)cc2ccccc2c1C(=O)N(C)C[C@@H](CCN1CCC(c2ccccc2[S@+](C)[O-])CC1)c1ccc(Cl)c(Cl)c1 |  |  | ED50 [5]: 0.07 µmol/kg; bioavailability [6]: 51%; Ki (Substance-K receptor): 67 nM; dose ratio [7]: 610; Ki (Substance-P receptor): 0.17 nM; dose ratio [4]: 14; bioavailability [8]: 12%; Ki (Neuromedin-K receptor): 220 nM; dose ratio [9]: 2
CN(C[C@@H](CCN1CCC(N2CCCNC2=O)CC1)c1ccc(Cl)c(Cl)c1)C(=O)c1cc(C#N)cc2ccccc12 | 7.86 | 8.18 | 
CNC(=O)C1(N2CCOCC2=O)CCN(CC[C@H](CN(C)C(=O)c2cc(C#N)cc3ccccc23)c2ccc(Cl)c(Cl)c2)CC1 | 7.81 | 7.51 | 
CNC(=O)C1(N2CCCNC2=O)CCN(CC[C@H](CN(C)C(=O)c2cc(C#N)cc3ccccc23)c2ccc(Cl)c(Cl)c2)CC1 | 8.22 | 7.6 | 
COC(=O)c1ccc(C2CCN(CC[C@H](CN(C)C(=O)c3cc(C#N)cc4ccccc34)c3ccc(Cl)c(Cl)c3)CC2)c([S+](C)[O-])c1 (mixture of isomers) | 6.84 | 7.92 | 
CN(C)C(=O)C1(N2CCCCC2=O)CCN(CC[C@H](CN(C)C(=O)c2cc(C#N)cc3ccccc23)c2ccc(Cl)c(Cl)c2)CC1 | 8.52 | 7.36 | 
Cc1c(C#N)cc(C(=O)N(C)C[C@@H](CCN2CCC(c3ccccc3[S@+](C)[O-])CC2)c2ccc(Cl)c(Cl)c2)c2ccccc12 | 7.8 | 8.53 | 
CN(C[C@@H](CCN1CCC(c2cc(Br)ccc2[S+](C)[O-])CC1)c1ccc(Cl)c(Cl)c1)C(=O)c1cc(C#N)cc2ccccc12 (mixture of isomers) | 8.55 | 8.46 | 
CN(C[C@@H](CCN1CCC(c2ccccc2[S@+](C)[O-])CC1)c1ccc(Cl)c(Cl)c1)C(=O)c1cc(C#N)c(C#N)c2ccccc12 | 7.65 | 7.76 | 
CN(C[C@@H](CCN1CCC(c2ccc([S+](C)[O-])cc2[S+](C)[O-])CC1)c1ccc(Cl)c(Cl)c1)C(=O)c1cc(C#N)cc2ccccc12 (mixture of isomers) | 8.27 | 7.33 | 
CNC(=O)C1(N2CCOCC2=O)CCN(CC[C@H](CN(C)C(=O)c2c(OC)c(C#N)cc3ccccc23)c2ccc(Cl)c(Cl)c2)CC1 | 7.79 | 8.55 | 
CN(C[C@@H](CCN1CCC(c2ccccc2[S@+](C)[O-])CC1)c1ccc(Cl)c(Cl)c1)C(=O)c1cc(C#N)c(F)c2ccccc12 | 6.2 | 6.75 | 
CN(C[C@@H](CCN1CCC(c2ccccc2[S@+](C)[O-])CC1)c1ccc(Cl)c(Cl)c1)C(=O)c1cc(C#N)cc2cc(C#N)ccc12 | 6.42 | 7.77 | 
COc1ccc2c(C(=O)N(C)C[C@@H](CCN3CCC(c4ccccc4[S@+](C)[O-])CC3)c3ccc(Cl)c(Cl)c3)cc(C#N)cc2c1 | 7.97 | 7 | 
CN(C[C@@H](CCN1CCC(c2ccccc2[S@+](C)[O-])CC1)c1ccc(Cl)c(Cl)c1)C(=O)c1cc(C#N)c(Br)c2ccccc12 | 6.99 | 7.78 | 
COC(=O)c1ccc(C2CCN(CC[C@H](CN(C)C(=O)c3c(OC)c(C#N)cc4ccccc34)c3ccc(Cl)c(Cl)c3)CC2)c([S+](C)[O-])c1 (some centres not stated) | < 7 | 8.85 | 
CN(C[C@@H](CCN1CCC(c2ccc(F)cc2[S@+](C)[O-])CC1)c1ccc(Cl)c(Cl)c1)C(=O)c1cc(C#N)cc2ccccc12 | 8.38 | 8.01 | dose ratio [7]: 4; dose ratio [3]: 126; dose ratio [4]: 153; dose ratio [9]: 5
COc1c(C#N)cc2ccccc2c1C(=O)N(C)C[C@@H](CCN1CCC(C(=O)N(C)C)(N2CCCCC2=O)CC1)c1ccc(Cl)c(Cl)c1 | 7.7 | 7.88 | 
CNC(=O)C1(N2CCCNC2=O)CCN(CC[C@H](CN(C)C(=O)c2c(OC)c(C#N)cc3ccccc23)c2ccc(Cl)c(Cl)c2)CC1 | 8.11 | 8.14 | 
CN(C[C@@H](CCN1CCC(c2ccccc2[S+](C)[O-])CC1)c1ccc(Cl)c(Cl)c1)C(=O)c1cc(C#N)cc2ccccc12 (mixture of isomers) | 8.48 |  | 
